Measurements from ChEMBL document CHEMBL1124759, “Fluoronaphthyridines and quinolones as antibacterial agents. 2. Synthesis and structure-activity relationships of new 1-tert-butyl 7-substituted derivatives” (J Med Chem, 1990).
≈ marks a conversion by molar mass, not a printed value.

Columns and labels:
Enterococcus faecium = experiment: In vitro minimum inhibitory concentration (MIC) against Enterococcus faecium A 24885 at 37 degrees C for 18 h.; assay type: functional
How it was run: (§1)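 Two-fold serial broth dilution in nutrient broth. Inoculum adjusted to 10^6 cfu/mL. Compounds tested from 0.0005 to 250 µg/mL.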

Pseudomonas aeruginosa [1] = experiment: In vitro minimum inhibitory concentration (MIC) against Pseudomonas aeruginosa A 9843 at 37 degree C for 18 h; assay type: functional; how it was run: as §1
Enterobacter cloacae = experiment: In vitro minimum inhibitory concentration (MIC) against Enterobacter cloacae A 9656 at 37 degrees C for 18 h.; assay type: functional
Serratia marcescens = experiment: In vitro minimum inhibitory concentration (MIC) against Serratia marcescens A 20019 at 37 degrees C for 18 hr; assay type: functional; how it was run: as §1
Klebsiella pneumoniae [2] = experiment: In vitro minimum inhibitory concentration (MIC) against Klebsiella pneumoniae A 9664 at 37 degrees C for 18 h.; assay type: functional; how it was run: as §1
Staphylococcus aureus [3] = experiment: In vitro minimum inhibitory concentration (MIC) against Staphylococcus aureus Smith A 9537 at 37 degrees C for 18 hr; assay type: functional; how it was run: as §1
Escherichia coli [4] = experiment: In vitro minimum inhibitory concentration (MIC) against Escherichia coli A 15119 at 37 degrees C for 18 h.; assay type: functional; how it was run: as §1
Enterococcus faecalis = experiment: In vitro minimum inhibitory concentration (MIC) against Enterococcus faecalis A 9808 at 37 degrees C for 18 h.; assay type: functional; how it was run: as §1
Morganella morganii = experiment: In vitro minimum inhibitory concentration (MIC) against Morganella morganii A 15153 at 37 degrees C for 18 h.; assay type: functional; how it was run: as §1
Klebsiella pneumoniae [5] = experiment: Efficacy on systematic infections against Klebsiella pneumoniae A 9664 after oral administration in mice; assay type: functional; conditions: read-out: PD50
How it was run: (§2)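 Mice given compound orally after lethal systemic infection. Read-out is the oral dose protecting 50% of mice from death (PD50), reported in mg/kg.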

Escherichia coli [6] = experiment: Efficacy on systematic infections against Escherichia coli A 15119 after oral administration in mice; assay type: functional; conditions: read-out: PD50; how it was run: as §2
Pseudomonas aeruginosa [7] = experiment: Efficacy on systematic infections against Pseudomonas aeruginosa A 9843 after oral administration in mice; assay type: functional; conditions: read-out: PD50; how it was run: as §2
Staphylococcus aureus [8] = experiment: Efficacy on systematic infections against Staphylococcus aureus A 9537 after oral administration in mice; assay type: functional; conditions: read-out: PD50; how it was run: as §2
Pseudomonas aeruginosa [9] = experiment: In vitro minimum inhibitory concentration (MIC) against Pseudomonas aeruginosa A 9843 at 37 degrees C for 18 h; assay type: functional; how it was run: as §1
[10] = Tested for aqueous solubility; conditions: aqueous medium

With `CCNCC1CCN(c2cc3c(cc2F)c(=O)c(C(=O)O)cn3C(C)(C)C)C1` (configuration not stated) the MIC (Enterococcus faecium) was 4 µg/mL (≈ 10.3 µM), the MIC (Pseudomonas aeruginosa [1]) was 8 µg/mL (≈ 20.5 µM) and the MIC (Enterobacter cloacae) was 0.5 µg/mL (≈ 1.28 µM). The MIC (Serratia marcescens) was 8 µg/mL (≈ 20.5 µM), the MIC (Klebsiella pneumoniae [2]) was 1 µg/mL (≈ 2.57 µM) and the MIC (Staphylococcus aureus [3]) was 0.06 µg/mL (≈ 0.154 µM). It also gave an MIC (Escherichia coli [4]) of 0.25 µg/mL (≈ 0.642 µM), an MIC (Enterococcus faecalis) of 0.5 µg/mL (≈ 1.28 µM) and an MIC (Morganella morganii) of 2 µg/mL (≈ 5.14 µM).

With `CC(C)(C)n1cc(C(=O)O)c(=O)c2cc(F)c(N3C[C@@H](CN)[C@@H](F)C3)nc21` the MIC (Enterococcus faecium) was 1 µg/mL (≈ 2.63 µM), the ED50 (Klebsiella pneumoniae [5]) was 18 mg/kg and the MIC (Pseudomonas aeruginosa [1]) was 0.5 µg/mL (≈ 1.31 µM). For the same molecule, the MIC (Enterobacter cloacae) was 0.25 µg/mL (≈ 0.657 µM), the MIC (Serratia marcescens) was 0.5 µg/mL (≈ 1.31 µM) and the ED50 (Escherichia coli [6]) was 18 mg/kg. The MIC (Klebsiella pneumoniae [2]) was 0.25 µg/mL (≈ 0.657 µM), the MIC (Staphylococcus aureus [3]) was 0.015 µg/mL (≈ 0.0394 µM) and the ED50 (Pseudomonas aeruginosa [7]) was 18 mg/kg. The MIC (Escherichia coli [4]) was 0.06 µg/mL (≈ 0.158 µM), the MIC (Enterococcus faecalis) was 0.13 µg/mL (≈ 0.342 µM) and the ED50 (Staphylococcus aureus [8]) was 4.5 mg/kg. For the same molecule, the MIC (Morganella morganii) was 0.5 µg/mL (≈ 1.31 µM).

`CC(C)(C)n1cc(C(=O)O)c(=O)c2cc(F)c(N3CCNC(c4ccccc4)C3)nc21.CS(=O)(=O)O` (configuration not stated) showed an MIC (Enterococcus faecium) of 8 µg/mL, an MIC (Pseudomonas aeruginosa [1]) of 4 µg/mL and an MIC (Enterobacter cloacae) of 0.06 µg/mL. For the same molecule, the MIC (Serratia marcescens) was 2 µg/mL, the MIC (Klebsiella pneumoniae [2]) was 0.06 µg/mL and the MIC (Staphylococcus aureus [3]) was 0.03 µg/mL. It also gave an MIC (Escherichia coli [4]) of 0.06 µg/mL, an MIC (Enterococcus faecalis) of 1 µg/mL and an MIC (Morganella morganii) of 1 µg/mL.

Work on `CC(C)(C)n1cc(C(=O)O)c(=O)c2cc(F)c(N3CCNC(c4ccccc4)C3)cc21.CS(=O)(=O)O` (configuration not stated) yielded an MIC (Enterococcus faecium) of 4 µg/mL, an MIC (Pseudomonas aeruginosa [1]) of 1 µg/mL and an MIC (Enterobacter cloacae) of 0.13 µg/mL. The MIC (Serratia marcescens) was 2 µg/mL, the MIC (Klebsiella pneumoniae [2]) was 0.25 µg/mL and the MIC (Staphylococcus aureus [3]) was 0.06 µg/mL. For the same molecule, the MIC (Escherichia coli [4]) was 0.06 µg/mL, the MIC (Enterococcus faecalis) was 0.5 µg/mL and the MIC (Morganella morganii) was 0.5 µg/mL.

Work on `CN1CCN(c2cc3c(cc2F)c(=O)c(C(=O)O)cn3C(C)(C)C)CC1.Cl` yielded an MIC (Enterococcus faecium) of 16 µg/mL, an MIC (Enterobacter cloacae) of 0.25 µg/mL and an MIC (Serratia marcescens) of 1 µg/mL. For the same molecule, the MIC (Pseudomonas aeruginosa [9]) was 0.5 µg/mL, the MIC (Klebsiella pneumoniae [2]) was 0.25 µg/mL and the MIC (Staphylococcus aureus [3]) was 0.03 µg/mL. It also gave an MIC (Escherichia coli [4]) of 0.03 µg/mL, an MIC (Enterococcus faecalis) of 4 µg/mL and an MIC (Morganella morganii) of 0.25 µg/mL.

`CC[C@H]1CN(c2nc3c(cc2F)c(=O)c(C(=O)O)cn3C(C)(C)C)C[C@H]1N.Cl` gave an MIC (Enterococcus faecium) of 2 µg/mL, an MIC (Pseudomonas aeruginosa [1]) of 1 µg/mL and an MIC (Enterobacter cloacae) of 0.06 µg/mL. The MIC (Serratia marcescens) was 0.5 µg/mL, the MIC (Klebsiella pneumoniae [2]) was 0.13 µg/mL and the MIC (Staphylococcus aureus [3]) was 0.015 µg/mL. For the same molecule, the MIC (Escherichia coli [4]) was 0.13 µg/mL, the MIC (Enterococcus faecalis) was 0.25 µg/mL and the MIC (Morganella morganii) was 0.5 µg/mL.

Work on `CC(C)(C)n1cc(C(=O)O)c(=O)c2cc(F)c(N3CCC(N)C3)cc21.Cl` (configuration not stated) yielded an MIC (Enterococcus faecium) of 2 µg/mL, an ED50 (Klebsiella pneumoniae [5]) of 23 mg/kg and a solubility [10] of 70 µg/mL. For the same molecule, the MIC (Pseudomonas aeruginosa [1]) was 1 µg/mL, the MIC (Enterobacter cloacae) was 0.13 µg/mL and the MIC (Serratia marcescens) was 1 µg/mL. The ED50 (Escherichia coli [6]) was 5.4 mg/kg, the MIC (Klebsiella pneumoniae [2]) was 0.25 µg/mL and the MIC (Staphylococcus aureus [3]) was 0.03 µg/mL. The ED50 (Pseudomonas aeruginosa [7]) was 19.9 mg/kg, the MIC (Escherichia coli [4]) was 0.06 µg/mL and the MIC (Enterococcus faecalis) was 0.25 µg/mL. The ED50 (Staphylococcus aureus [8]) was 8.2 mg/kg and the MIC (Morganella morganii) was 0.5 µg/mL.
